Measurements reported in PMC9968502 (International Journal of Nanomedicine, 2023).
≈ marks a conversion by molar mass, not a printed value. One block for each molecule: values may come before it.

What was measured:
[1] = Apparent solubility measurement in deionised water; assay type: physicochemical; settings: 37 °C, thermodynamic from solid
Procedure, shortened: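 Excess crystalline test compound or its 1:10 solid dispersion was shaken in deionised water at 50 strokes/min and 37 °C for 24 h, then filtered (0.45 µm). Concentration was measured by HPLC: C18 column, 2% glacial acetic acid:methanol (23:77 v/v) at 1 mL/min, detection at 424 nm. Measured in triplicate.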

[2] = Dissolution test in pH 1.2 and pH 6.8 buffers with 0.2% Tween 80; assay type: physicochemical; settings: 0.2% Tween 80, 37 °C
Procedure, shortened: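 Crystalline compound or solid dispersion, each equivalent to 2 mg test compound, was stirred at 50 rpm and 37 °C in 100 mL phosphate buffer (pH 1.2 or pH 6.8, each with 0.2% Tween 80). Samples were taken at 5, 10, 20, 30, 60, 120, 180, 240 and 300 min, with medium replaced at 37 °C. Samples were filtered (0.45 µm) and analysed by the 424 nm HPLC method.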

[3] = Particle size analysis of micelles by dynamic light scattering; assay type: physicochemical; settings: in water, DLS
Procedure, shortened: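 Carrier glycoside alone or the solid dispersion powder was dispersed in deionised water and sonicated for 2 min. Volumetric size distribution was measured by dynamic light scattering, and the mean size was taken from 3 replicates.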

[4] = ref [19], cited from earlier work
[5] = above the CMC, previous studies; ref [16–18]; cited from earlier work

solubility at 24 h [1]: 0.25 µg/mL (≈ 0.679 µM)
CUR released ([2]; pH 1.2 buffer, in 300 min): 22%
Dissolution rate (in words) ([2]; pH 6.8 buffer): slow dissolution rate
Micelle size (diameter) [3]: ~ 154 nm
Molecule: COc1cc(/C=C/C(=O)CC(=O)/C=C/c2ccc(O)c(OC)c2)ccc1O [CUR, Curcumin]

Molecule: COc1cc(C2Oc3cc([C@H]4Oc5cc(O)cc(O)c5C(=O)[C@@H]4O)ccc3OC2CO)ccc1O (stereo partly drawn) [silybin]
Fold increment of silybin water solubility by Mog-V [4]: 2000 fold
Water solubility of silybin ([4]; silybin alone): 1 µg/mL
Water solubility of silybin with Mog-V ([4]; solid dispersion of silybin in Mog-V dissolved in water): 2000 µg/mL

Molecule: α-Glucosyl Stevia [Stevia-G]
Aggregation number [5]: 12

Molecule: α-Glycosyl Rutin [Rutin-G]
Aggregation number [5]: 4
